Compound activity (PubChem)
HCT116 bCat-KO – primary screen for growth suppressors in beta-catenin knockout HCT116 cells (colon tumor, human); 140,000 compounds, 1.5% hits; AID 818, 2007; HCT116 beta-catenin knockout viability, CellTiter-Glo, 60 h; stronger effect = lower value; viability, % at 10 µM;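 active = viability at or under a set limit, the compound median less 4 SD, cut at about 6% in these data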
Lung fibro prol – antiproliferative effect on LL 47 fibroblasts – human, LL 47 cells, CellTiter-Glo luminescence, primary screen; LL 47 human lung fibroblast viability, ATP luminescence; stronger effect = lower value; viability, % at 10 µM; 85,000 compounds, 1.1% hits; AID 719, 2007;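 active = viability at or below 50% in the single dose screen; inactive = viability above 50%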;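 also: compound exposure lasted 72 h before the ATP readout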
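Test system: LL 47 human lung fibroblasts / Incubation: 72 h compound exposure at 37 °C after overnight plating / Technique: luminescent ATP detection, CellTiter-Glo / Compound dosing: 0.1% DMSO in all compound wells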
H69AR inhibit – proliferation blockers of H69AR lung cancer cells, primary screen, cell-based, human, 86K library | H69AR lung tumor viability, ATP luminescence, 72 h; stronger effect = lower value | viability, % at 10 µM | 85,000 compounds, 6% hits;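 active = viability at or below 40%; inactive = viability above 40%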;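 also: multidrug resistant small cell line overexpressing MRP-1 efflux transporter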
PTEN del growth – growth suppression of PTEN-null HCT116, primary screen, cell-based, CellTiter-Glo | HCT116 PTEN-null viability, 60 h; stronger effect = lower value | viability, % at 10 µM | 140,000 compounds, 1.2% hits | AID 827, 2007;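 active = viability at or below a set limit, 4 SD under the median of all tested compounds, cut at about 3.7% in these data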;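 also: PTEN knockout HCT116 line with beta catenin targeted HCT116 as companion control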
HUVEC inhibit – inhibitors of HUVEC proliferation, primary screen, cell-based, 384-well; CellTiter-Glo luminescence, 72 h; stronger effect = lower value; viability, % at 10 µM (by protocol); 86,000 compounds, 1.1% hits; AID 648, 2007;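 active = viability at or below 30%; inactive = viability above 30%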
Calb biofilm kill – clotrimazole potentiators killing Candida biofilms, primary screen, with clotrimazole, Alamar Blue; C. albicans biofilm + clotrimazole; inhibition, % at 6 µM; 85,000 compounds, 0.14% hits;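 active = inhibition above 20%; inactive = inhibition below 20%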;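 also: preformed 24 hr biofilms exposed to compound for 48 hr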
A number is an active result; 0 = inactive; - = no result shown. The sample as a whole holds a higher share of hits than the screen did.

SMILES	HCT116 bCat-KO	Lung fibro prol	H69AR inhibit	PTEN del growth	HUVEC inhibit	Calb biofilm kill
COc1cccc(CN2C(=O)C3(C(C#N)=C(N)OC4=C3C(=O)CCC4)c3ccccc32)c1 (stereo not given)	0	20	19	0	4.0	0
c1ccc(CN2CCN(c3nc(-c4ccccn4)nc4ccccc34)CC2)cc1	0	44.5	3.2	0	13.7	0
Cc1ccc(-n2c(=O)c3sccc3n(CC(=O)NCc3ccco3)c2=O)cc1	0	0	0	0	0	0
CCCCCC/C(=N\NS(C)(=O)=O)c1ccccc1	0	0	0	0	0	0
O=C(O)CCC(=O)N1N=C(c2c(-c3ccccc3)c3cc(Cl)ccc3[nH]c2=O)CC1c1cccs1 (stereo not given)	0	-	-	0	-	-
CC1(C)CC(=NOC(=O)c2ccccc2)CC(C)(C)N1O	0	-	-	0	-	-
COc1cc(C2CC(=O)c3c([nH]c(C(=O)OCCOC(C)C)c3C)C2)cc(OC)c1OC (stereo not given)	0	-	-	0	-	-
Cc1csc(NC(=O)c2cccn2C)n1	0	0	0	0	0	0
O=C(Nc1ncc2c(n1)CC(c1ccco1)CC2=O)c1ccccc1 (stereo not given)	0	0	0	0	0	0
Cc1onc(-c2ccccc2)c1C(=O)OCC(=O)Nc1ccc2c(c1)OCO2	0	0	0	0	0	0
c1ccc(C2c3c(ccc4ccccc34)Oc3ncn4nc(-c5ccco5)nc4c32)cc1 (stereo not given)	0	-	-	0	-	-
CCCCCCCCCCCC(=O)N/N=C/c1ccco1	0	-	-	0	-	-
COc1cc(C(=O)Oc2ccccc2/C=N/NC(=O)c2ccc(Cl)cc2Cl)cc(OC)c1OC	2.7	-	-	2.4	-	-
CCCn1c(C)nc2c(c1=O)c1nc3ccccc3nc1n2CCC1=CCCCC1	0	0	13	0	0	0
Cc1ccc2c(c1)cc(CN(Cc1cccnc1)C(=O)NCc1ccccc1)c1nnnn12	0	0	0	0	0	0
Oc1ccc(Nc2nc(-c3ccc4ccccc4c3)cs2)cc1	0	47	19	0	0	0
CCCOC(=O)c1ccc(Oc2c(-c3ccc(OC)cc3O)n[nH]c2C)cc1	3.5	0	1.6	0	25	0
O=C(CN1C2=NCCN2c2ccccc21)C12CC3CC(CC(C3)C1)C2	0	0	34.6	0	0	0
Cc1cncn1CCc1nc2c3ccccc3nc(SCC(=O)Nc3cccc(Cl)c3)n2n1	5.3	-	-	1.0	-	-
CC(C)(CO)NCC(=O)Nc1cc(C(F)(F)F)cc(NC(=O)CNC(C)(C)CO)c1Cl	0	-	-	0	-	-
CCCCOc1c(Cl)cc(CNC(C)(C)CO)cc1OCC	0	0	0	0	0	0
CN(CCCCCCCCC(=O)/C=N/O)Cc1ccccc1	0	0	24	0	0	0
CCOC(=O)c1c(C)c(C(=O)Nc2cc(F)ccc2F)c(C)n1C	0	0	20	0	0	0
COc1cc(CNc2ccc(O)cc2)cc(Br)c1OCc1ccccc1F	0	-	-	0	-	-
O=C(Nc1ccccc1)Nc1nnc(Cc2ccc([N+](=O)[O-])cc2)s1	0	-	-	0	-	-
SMILES	HCT116 bCat-KO	Lung fibro prol	H69AR inhibit	PTEN del growth	HUVEC inhibit	Calb biofilm kill
Clc1ccsc1-c1csc(-c2cccnc2)n1	0	0	17	0	0	0
Cc1c(C(=O)OCC(C)C)[nH]c2c1C(=O)CC(c1ccco1)C2 (stereo not given)	0	0	17	0	0	0
Cc1cccc2nc(CSc3nc4cc([N+](=O)[O-])ccc4s3)cn12	0	-	-	0	-	-
COc1ccc(NC(=O)Cn2ncc(Cl)c(Cl)c2=O)cc1S(=O)(=O)N1CCOCC1	0.9	-	-	0.6	-	-
CCCCn1c(CN2CCN(c3cccc(Cl)c3)CC2)nc2c1c(=O)[nH]c(=O)n2C	0	49	19	0	0	0
COc1cccc2[nH]c3c(N4CCN(Cc5ccc6c(c5)OCO6)CC4)ncnc3c12	0	0	40	0	0	0
O=C(NCc1ccccn1)c1c(O)c2cccc3c2n(c1=O)CC3	0.9	0	0	0.6	0	0
Cc1ccsc1/C=C/c1ccc2ccccc2n1	0	-	-	0	-	-
CCOc1cc(CNC(C)(C)CO)cc(Br)c1OCc1ccc(Cl)cc1Cl	0.8	-	-	0.8	-	-
O=C1CSC(=S)N1CC1CCCO1 (stereo not given)	0	0	20	0	0	0
CCC(C)NC(=O)c1ccccc1NC(=O)c1ccc(CSc2ccc(C)cc2)cc1 (stereo not given)	0	-	-	0	-	-
Oc1ccc(Cl)cc1-c1cc(-c2ccccc2Cl)[nH]n1	0	0	30.9	0	0	0
CCOc1ccc(Br)cc1C1NC(=O)c2c(sc3c2CCN(C)C3)N1 (stereo not given)	-	0	39	-	0	0
O=C(NCc1ccco1)c1ccc(Cn2c(=O)c3ccccc3n(Cc3ccc(Cl)cc3)c2=O)cc1	0	0	23	0	0	0
COc1ccc(NC(=O)/C=C/c2cc(Br)ccc2OC)cc1	0	-	-	0	-	-
CCOc1cc(CNC2CCCC2)cc(Cl)c1OCc1ccccc1	1.6	-	-	1.8	-	-
CN(C)c1ccc(/C=C/c2ccc3ccccc3[n+]2C)cc1	2.1	-	-	2.0	-	-
CC(C)CCNC(=O)C(c1ccncc1)N(Cc1cccs1)C(=O)Cn1nnc(-c2ccc(F)cc2)n1 (stereo not given)	0	0	40	0	0	0
Cc1ccccc1/C(N)=N/OC(=O)/C=C/c1ccccc1	0	0	8.9	0	0	0
CCOC(=O)c1sc(NC(=O)c2cc(-c3ccccc3)nc3ccccc23)c(C#N)c1C	0	-	-	0	-	-
CCc1cc(=O)oc2cc3occ(-c4ccc(OC)c(F)c4)c3cc12	4.2	-	-	2.7	-	-
COCCn1c(N)c(C(=O)Nc2sc3c(c2C(=O)OC)CCCC3)c2nc3ccccc3nc21	4.0	0	0	0	0	0
O=C(Nc1nccs1)c1cccc(N2C(=O)c3cccc4c([N+](=O)[O-])ccc(c34)C2=O)c1	1.7	-	-	1.5	-	-
